Compound activity: PubChem, several laboratories
RAM inhibit – blocks the yeast RAM network. S. cerevisiae dse1pr::URA3 reporter, 5-FOA growth OD615, 2 d; analog-sensitive cbk1-as2 kinase mutant strain. inhibition, % at 50 µM. hit rate 1.8% among 190,000;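 active = inhibition above a set limit, 3 SD over mean compound inhibition, cut at about 8.4% in these data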;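 note: 0% = DMSO-only wells with no growth and 100% = 10 µM 1-NA-PP1 full growth; inhibition rescues growth on 5-FOA so higher OD means more RAM inhibition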
sdo1 growth – restores growth of sdo1-depleted yeast; hit rate 0.21% among 140,000; z-score at 10 µM; S. cerevisiae sdo1-depleted JHY4D growth rescue, OD600 30 h; hits give high values; pdr5 snq2 efflux-pump mutant strain; AID 817;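 active = z-score above 3 at both the 24 hr and the 30 hr optical density reads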;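 note: z-score against mean and SD of all compound wells on the same plate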
Yeast growth inh – reduces growth of yeast BB579 in restrictive medium; S. cerevisiae BB579 growth, OD615, 48 h; hit rate 0.51% among 140,000; inhibition, % at 10 µM;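 active = inhibition above a set limit, 3 SD over the mean compound inhibition, cut at about 44% in these data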
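Detection: OD615 turbidity measurement; Material: Saccharomyces cerevisiae DeaD strain BB579, replicative lifespan model yeast; Timing: 48 h exposure, 30 °C; Doses: single 10 µM dose; Medium: CSMM-D restrictive synthetic medium containing dextrose (glucose); Controls: amphotericin B at 10 µg/mL as positive control.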
Yeast lifespan up – extends the lifespan of yeast | S. cerevisiae growth with nicotinamide, OD615; deaD strain in restrictive glucose medium | inhibition of the nicotinamide effect, % at 10 µM | hit rate 0.68% among 130,000 | AID 775;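 active = inhibition above a set limit, placed 3 SD over the median of all compounds, cut at about 26% in these data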;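 note: 0% = nicotinamide-treated wells and 100% = cells grown without nicotinamide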
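Assay system: engineered S. cerevisiae DeaD replicative-lifespan strain, galactose-grown log-phase cells; Buffer or medium: CSMM-D glucose medium, restrictive; Probe or stimulus: nicotinamide 1.5 mM; Compound: single dose 10 µM compound, 0.25% DMSO; Schedule: 4 h preincubation then 48 h treatment at 30 °C; Technique: OD615 measurement.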
sdo1 rescue conf – confirmation of growth rescue in SDO1-depleted yeast, bone marrow failure | S. cerevisiae JHY4D (SDO1-depleted) growth rescue, OD600, 30 h; hits give high values; efflux-deficient strain, SNQ2 and PDR5 mutated | shares compounds with sdo1 growth | OD recovery (concentration not given with the values) | hit rate 44% among 440 | AID 949;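 active = yeast growth recovered at 30 hours, either rising with dose fitted slope above 0.001 or with average optical density gain above 0.07, some results past the limit were not filed as active; inactive = growth falling with dose or no effect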;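 note: gain in OD600 from 0 h to 30 h averaged across all seven doses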
Starred values were filed as active, the others as inactive; x = not tested or not shown. Rows were chosen to be rich in hits. Some 2.7% of all compounds tested hit in one or more screens of this group.

SMILES	RAM inhibit	sdo1 growth	Yeast growth inh	Yeast lifespan up	others
O=[N+]([O-])c1ccc(N/N=C\c2ccccc2OCc2ccccc2)cc1	5	1.8	-8	5	sdo1 rescue conf=0.06
COc1cc(Cl)c(C)cc1NC(=O)c1cccc(OC)c1OC	10*	x	x	x
CCCCC/C(=N\NC(=O)Nc1ccccc1)c1ccccc1	9.5*	x	x	x
NS(=O)(=O)c1ccc(NC(=O)CSC2=NC(=O)C(c3ccccc3)C(=O)N2)cc1 (stereo not given)	1	8.7*	-18	-21	sdo1 rescue conf=0.048
CC1CCN(S(=O)(=O)c2ccc(NC(=O)N3c4ccccc4Sc4ccccc43)cc2)CC1	4	0.71	-44	-11
CCCS(=O)(=O)N1CCN(Cc2ccc3c(c2)c2ccccc2n3CC)CC1	1	-1.1	-17	0
CC12CCC(c3c1nc1ccccc1[n+]3[O-])C2(C)C (stereo not given)	2	5.4*	-3	7	sdo1 rescue conf=0.08*
CCn1c(N)c(C(=O)NCc2ccc3c(c2)OCO3)sc1=S	5	2.2	-19	-2	sdo1 rescue conf=0.059
Cc1ccc2[nH]c3c(c2c1)CCC3=O	-2	-0.73	-14	-20
CCn1c(SCC(=O)N2CCc3ccccc3C2)nc2sc(C)c(C)c2c1=O	3	-0.72	-26	-4
Cc1nn(Cc2ccc(Cl)cc2)c(C)c1NC(=O)CSc1n[nH]c(C)c1[N+](=O)[O-]	1	12*	-33	-1	sdo1 rescue conf=0.06*
Cc1cc(NS(=O)(=O)c2ccc(NC(=S)NC(=O)c3ccccc3)cc2)no1	1	2.1	7	7	sdo1 rescue conf=0.069
Cc1nn(-c2ccccc2)c(Cl)c1C(=O)NCCN(C)C	2	x	x	x
C=C(C)COc1ccc(-c2[nH]ncc2Oc2ccccc2OC)c(O)c1	5	-2.2	79*	-7
Cc1cc(C)cc(OCc2nnc(SCC(=O)c3ccccc3)o2)c1	8	-0.49	-58	-12
COc1ccccc1NC(=O)COC(=O)c1ccccc1OCC(=O)Nc1ccc(SC(F)F)cc1	3	1.3	-66	-2	sdo1 rescue conf=0.073*
CCOC(=O)c1cnc2ccc(C)cc2c1Sc1ccc(F)cc1	-2	13*	0	-8	sdo1 rescue conf=0.097*
CC(Nc1nc(N2CCNCC2)nc2ccccc12)c1ccccc1 (stereo not given)	-1	x	x	x
Cc1ccccc1N1CCN(C(=O)CN2C(=O)c3ccccc3C2=O)CC1	1	7.4*	-35	-4	sdo1 rescue conf=0.075*
Cc1ccccc1S(=O)(=O)c1c(C)cc(C)n(CC(C)C)c1=O	0	5.5*	-41	-4	sdo1 rescue conf=0.11*
Cn1c(CNC(=O)c2ccc(Cl)c(Cl)c2)nnc1SCC(=O)Nc1sc2c(c1C#N)CCCC2	5	4.7*	-48	-5	sdo1 rescue conf=0.048
CNC(=S)N(Cc1ccc(OC)cc1)Cc1cc2cc(C)ccc2[nH]c1=O	8.5*	x	x	x
O=C(NC1CCCC1)C1CCCN(S(=O)(=O)c2cccc3cccnc23)C1 (stereo not given)	8.7*	-0.48	-73	-4
Cc1ccc(C(=O)N/C(=C/c2ccco2)C(=O)OCN2C(=O)c3ccccc3C2=O)cc1	2	-0.66	-35	1
O=C(Nc1ccc(Cn2cccn2)cc1)c1ccc(COc2cccc(Br)c2)cc1	9.9*	-1.1	-74	-10
SMILES	RAM inhibit	sdo1 growth	Yeast growth inh	Yeast lifespan up	others
CCOC(=O)[C@@H]1C(c2c(OC)cc(OC)cc2OC)=NO[C@@H]1C(=O)OCC	2	6*	-1	6	sdo1 rescue conf=0.071*
CC(CCc1ccccc1)NC(=O)CN1CCN(c2ccc(O)cc2)CC1 (stereo not given)	1	x	x	x
Cc1nn(-c2ccccc2)c(C)c1C(=O)OCC(=O)N1c2ccccc2NC(=O)C1(C)C	3	14*	-9	-4	sdo1 rescue conf=0.051
CSc1ccc(Cl)c(C(=O)NCCOc2ccccc2)c1	1	-0.6	-30	-31
O=C(N1CCN(c2ccccc2)CC1)C(F)(F)C(F)(F)F	1	3.4*	11	0	sdo1 rescue conf=0.042
CCC(=O)NC1(C(F)(F)F)C(=O)Nc2c1c(=O)[nH]c(=O)n2Cc1ccco1 (stereo not given)	3	15*	-5	-9	sdo1 rescue conf=0.077
COCCn1c(SCC#N)nnc1-c1ccc(OC)cc1	-1	9*	-42	x	sdo1 rescue conf=0.058
COc1ccc(/C=N/NC(=S)NC2CCS(=O)(=O)C2)cc1 (stereo not given)	1	11*	-20	-1	sdo1 rescue conf=0.062
COC(=O)c1ccc(NC(=O)c2cccc(C)c2[N+](=O)[O-])cc1	3	x	x	x
Cc1ccc(CNC(=O)CCCn2c(=O)[nH]c3ccccc3c2=O)cc1	3	8.9*	-44	-6	sdo1 rescue conf=0.029
COc1ccc(C2=NOC(C(=O)Nc3ccc(C)cc3)C2)cc1OC (stereo not given)	9.2*	-0.33	-27	-28
COCCNC(=O)/C(C#N)=C/c1ccc(-c2ccc(S(=O)(=O)N3CCOCC3)cc2)o1	3	-0.15	-6	11
C=CCNC(=O)/C(C#N)=C/c1ccccc1OCc1ccc(C(=O)OC)cc1	7	-0.92	-52	35*
COC(=O)c1ccc(OC)c(CSc2nnc(COc3ccc(Cl)cc3)o2)c1	9.7*	-0.75	-34	-6
Cc1cc(Cl)c(OCCCNCc2ccccc2)c(Br)c1	0	4.2*	-1	-10	sdo1 rescue conf=0.058
COc1ccc(CNc2nc(NCc3ccc(OC)cc3)n(C(C)=O)n2)cc1	5	-0.97	-13	-2
COc1ccc(NC(=O)CSc2nnc(CN3CCOCC3)n2-c2ccccc2)cc1Cl	-1	3.5*	-11	-15	sdo1 rescue conf=0.069
N#Cc1ccc(-c2ccc(F)cc2)nc1SCC(=O)Nc1sc2c(c1C#N)CCC2	6	1.8	-29	-23	sdo1 rescue conf=0.064
O=C(COC(=O)C1=COCCO1)Nc1ccc(OC(F)F)cc1	0	x	x	x
O=C(C1=C[C@@H](c2ccc3c(c2)OCO3)C[C@@H](OCc2ccc(CO)cc2)O1)N1CCOCC1	11*	x	x	x
CCOc1ccc2noc3c2c1C(=O)c1ccccc1-3	-1	-1.1	32	-10
Cc1cc(C)c(-c2c(O)c3c(n(C)c2=O)CC(C)(C)CC3=O)c(C)c1	1	10*	-10	5	sdo1 rescue conf=0.08*
NC(=O)CSc1nnc(-c2ccc(S(=O)(=O)N3CCCC3)cc2)o1	3	0.43	11	x
Cc1nc2ncnn2c(C)c1CCC(=O)N1CCOCC1	3	5.1*	-15	-9	sdo1 rescue conf=0.098*
CCOC(=O)c1c(NC(=O)c2ccc(C)cc2)sc2c1CC(C)(C)OC2	10*	-0.22	-56	4
SMILES	RAM inhibit	sdo1 growth	Yeast growth inh	Yeast lifespan up	others
c1ccc(Oc2cccc(NC3=NCCC3)c2)cc1	-1	15*	-12	-5	sdo1 rescue conf=0.037
COC(=O)c1cc(C#N)c(NCc2ccccc2)nc1C	3	14*	-4	-15	sdo1 rescue conf=0.087*
CCN(CC)CCCNC(=O)c1sc2nc(-c3ccc(F)cc3)cn2c1C	0	3.6*	7	-10	sdo1 rescue conf=0.083*
O=C(CN1CCN(c2cccc(Cl)c2)CC1)Nc1ccc([N+](=O)[O-])cc1C(=O)Nc1ccccc1F	2	14*	-32	1	sdo1 rescue conf=0.033
Cc1cc(C(=O)COC(=O)c2ccc[nH]c2=O)c(C)n1C1CC1	5	-0.63	-6	29*
O=C(CCc1nnc(CCCCc2ccccc2)o1)NCCN1CCCCC1=O	1	x	x	x
Oc1ccc(N=Nc2nc(-c3ccccc3)c(-c3ccccc3)[nH]2)cc1	8.8*	-1.5	-5	-3
COc1ccc(S(=O)(=O)N(C)C)cc1NCC(=O)Nc1ccc(Br)c(C)c1	5	x	x	x
COc1ccc(S(=O)(=O)N(CC(=O)NCCC(C)C)c2ccccc2)cc1OC	3	x	x	x
